According to ChEMBL document CHEMBL3098054, “The synthesis of novel taxoids for oral administration” (Bioorg Med Chem, 2014):

Key:
[1] = Apparent permeability from apical to basolateral side in human Caco2 cells at 10 uM after 90 mins by LC-MS/MS analysis; assay type: ADME, cell-based, Caco-2; settings: Caco-2
MCF7 [2] = experiment: Cytotoxicity against human MCF7 cells after 72 hrs by MTT assay; assay type: functional, cell-based; settings: MCF7, 72 h
Method in brief: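 MCF-7 cells exposed to compound for 72 h and read by MTT. At least six replicate wells per assay, run on three separate occasions. IC₅₀ given as mean with standard deviation.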

HL-60 = experiment: Cytotoxicity against human HL60 cells at 1 uM after 72 hrs by MTT assay; assay type: functional; settings: HL-60, 72 h, read-out: GI
Method in brief: (§1)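 Cells plated at 2000–5000/well, attached overnight at 37 °C. DMSO stocks (100 mM) serially diluted in medium to a final 1 µM, tested in duplicate wells. Exposure 72 h at 37 °C, 5% CO₂. MTT (5 mg/mL, 10 µL) added for 4 h. Lysis in 10% SDS / 5% isopropanol / 0.012 N HCl, then OD read at 580–680 nm.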

DU-145 = experiment: Cytotoxicity against human DU145 cells at 1 uM after 72 hrs by MTT assay; assay type: functional; settings: DU-145, 72 h, read-out: GI; method in brief: as §1
HT-29 = experiment: Cytotoxicity against human HT-29 cells at 1 uM after 72 hrs by MTT assay; assay type: functional; settings: HT-29, 72 h, read-out: GI; method in brief: as §1
A-375 = experiment: Cytotoxicity against human A375 cells at 1 uM after 72 hrs by MTT assay; assay type: functional; settings: A-375, 72 h, read-out: GI
Method in brief: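 Cells plated at 2000–5000/well, attached overnight at 37 °C. DMSO stocks (100 mM) serially diluted in medium to a final 1 µM, tested in duplicate wells. MTT (5 mg/mL, 10 µL) added for 4 h. Lysis in 10% SDS / 5% isopropanol / 0.012 N HCl, then OD read at 580–680 nm.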

MCF7 [3] = experiment: Cytotoxicity against human MCF7 cells at 1 uM after 72 hrs by MTT assay; assay type: functional; settings: MCF7, 72 h, read-out: GI; method in brief: as §1
NCI-H460 = experiment: Cytotoxicity against human NCI-H460 cells at 1 uM after 72 hrs by MTT assay; assay type: functional; settings: NCI-H460, 72 h, read-out: GI; method in brief: as §1
HeLa = experiment: Cytotoxicity against human HeLa cells at 1 uM after 72 hrs by MTT assay; assay type: functional; settings: read-out: GI; method in brief: as §1
A2780 = experiment: Cytotoxicity against human A2780 cells at 1 uM after 72 hrs by MTT assay; assay type: functional; settings: A2780, 72 h, read-out: GI; method in brief: as §1

Row | Structure (SMILES) | Papp A→B at 1.5 h, 10 µM [1] [×10⁻⁶ cm/s] | IC50 (MCF7 [2]) [nM] | inhibition of growth at 1 µM (HL-60) [%] | inhibition of growth at 1 µM (DU-145) [%] | inhibition of growth at 1 µM (HT-29) [%] | inhibition of growth at 1 µM (A-375) [%] | inhibition of growth at 1 µM (MCF7 [3]) [%] | inhibition of growth at 1 µM (NCI-H460) [%] | inhibition of growth at 1 µM (HeLa) [%] | inhibition of growth at 1 µM (A2780) [%]
1 | CO[C@H]1C(=O)[C@]2(C)[C@@H](OC(=O)N(C)C)C[C@H]3OC[C@@]3(OC(C)=O)[C@H]2[C@H](OC(=O)c2ccccc2)[C@]2(O)C[C@H](OC(=O)[C@H](O)[C@@H](NC(=O)c3ccccc3)c3ccccc3)C(C)=C1C2(C)C | 3.27 | 64.7 | 97.8 | 85.8 | 89.4 | 88.4 | 90.8 | 87.7 | 103 | 95.6
2 | CO[C@H]1C(=O)[C@]2(C)[C@@H](OC)C[C@H]3OC[C@@]3(OC(C)=O)[C@H]2[C@H](OC(=O)c2ccccc2)[C@]2(O)C[C@H](OC(=O)[C@H](O)[C@@H](NC(=O)c3ccccc3)c3ccccc3)C(C)=C1C2(C)C |  |  | 97.2 | 86.4 | 87.5 | 89.7 | 92.1 | 85 | 102 | 95.2
3 | CO[C@H]1C[C@H]2OC[C@@]2(OC(C)=O)[C@H]2[C@H](OC(=O)c3ccccc3)[C@]3(O)C[C@H](OC(=O)[C@H](O)[C@@H](NC(=O)OC(C)(C)C)c4ccccn4)C(C)=C([C@@H](OC(=O)N(C)C)C(=O)[C@]12C)C3(C)C | 3.02 |  |  |  |  |  |  |  | 100 | 
4 | CO[C@H]1C[C@H]2OC[C@@]2(OC(C)=O)[C@H]2[C@H](OC(=O)c3ccccc3)[C@]34OC(=O)O[C@H]3[C@H](OC(=O)[C@H](O)[C@H](CC(C)C)NC(=O)OC(C)(C)C)C(C)=C([C@@H](OC(=O)N(C)C)C(=O)[C@]12C)C4(C)C | 1.07 | 6.44 |  |  |  |  |  |  |  | 
5 | COC(=O)O[C@H]1C[C@H]2OC[C@@]2(OC(C)=O)[C@H]2[C@H](OC(=O)c3ccccc3)[C@]3(O)C[C@H](OC(=O)[C@H](O)[C@@H](NC(=O)OC(C)(C)C)c4ccccn4)C(C)=C([C@@H](OC)C(=O)[C@]12C)C3(C)C | 4.53 |  |  |  |  |  |  |  | 102 | 
6 | CO[C@H]1C(=O)[C@]2(C)[C@@H](OC(=O)N(C)C)C[C@H]3OC[C@@]3(OC(C)=O)[C@H]2[C@H](OC(=O)c2ccccc2)[C@]2(O)C[C@H](OC(=O)[C@H](O)[C@@H](NC(=O)OC(C)(C)C)c3ccccn3)C(C)=C1C2(C)C | 4.41 | 46.6 |  |  |  |  |  |  | 103 | 
7 | CO[C@H]1C(=O)[C@]2(C)[C@@H](OC)C[C@H]3OC[C@@]3(OC(C)=O)[C@H]2[C@H](OC(=O)c2ccccc2)[C@]23OC(=O)O[C@H]2[C@H](OC(=O)[C@H](O)[C@@H](NC(=O)OC(C)(C)C)c2ccccn2)C(C)=C1C3(C)C | 3.66 | 3.4 |  |  |  |  |  |  |  | 
8 | COC(=O)O[C@H]1C[C@H]2OC[C@@]2(OC(C)=O)[C@H]2[C@H](OC(=O)c3ccccc3)[C@]3(O)C[C@H](OC(=O)[C@H](O)[C@@H](NC(=O)c4ccccc4)c4ccccc4)C(C)=C([C@@H](OC)C(=O)[C@]12C)C3(C)C | 3.32 |  | 97.8 | 88.3 | 89.7 | 94 | 107 | 90.3 | 102 | 96.9
9 | CO[C@H]1C(=O)[C@]2(C)[C@@H](OC)C[C@H]3OC[C@@]3(OC(C)=O)[C@H]2[C@H](OC(=O)c2ccccc2)[C@]2(O)C[C@H](OC(=O)[C@H](O)[C@@H](NC(=O)OC(C)(C)C)c3ccccc3)C(C)=C1C2(C)C [CABAZITAXEL] | 3.73 |  | 97.8 | 83.1 | 87.2 | 97 | 88.5 | 79.8 | 98.2 | 93.8
10 | COC(=O)O[C@H]1C(=O)[C@]2(C)[C@@H](OC)C[C@H]3OC[C@@]3(OC(C)=O)[C@H]2[C@H](OC(=O)c2ccccc2)[C@]2(O)C[C@H](OC(=O)[C@H](O)[C@@H](NC(=O)c3ccccc3)c3ccccc3)C(C)=C1C2(C)C | 4.38 |  | 96.8 | 86.2 | 88.8 | 94.2 | 95.5 | 86.4 | 101 | 95.8
